# Where a SMILES comes first, the peptide text is derived from it. [ ]: non-standard residue; d: D form.
# How the values were obtained:
# E. coli mature biofilms = test: Flow cell biofilm assay with confocal microscopy; format: cell-based, Escherichia coli; details: top FIC combination, added at day 2
# Procedure, shortened: (§1)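 Biofilms grown at 37°C in BM2 glucose minimal medium in flow chambers (1 × 4 × 40 mm channels) for 72 h. Test compound, antibiotic or both were added to the flow-through medium at day 2 of biofilm formation. Combination levels were taken from checkerboard FIC results, with peptide levels lowered in some cases. Cells were stained with LIVE/DEAD BacLight and imaged by confocal microscopy with 3D reconstruction.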
# [1] = test system: A. baumannii mature biofilms; test: Flow cell biofilm assay with confocal microscopy; format: cell-based, Acinetobacter baumannii; details: 0.8 μg/ml DJK-5 with tobramycin, added at day 2
# Procedure, shortened: as §1
# [2] = test system: Klebsiella pneumoniae mature biofilms; test: Flow cell biofilm assay with confocal microscopy; format: cell-based; details: top FIC combination, added at day 2
# Procedure, shortened: as §1
# [3] = test system: S. enterica mature biofilms; test: Flow cell biofilm assay with confocal microscopy; format: cell-based, Salmonella enterica; details: top FIC combination, added at day 2
# Procedure, shortened: as §1
# [4] = test system: P. aeruginosa PA14 biofilms; test: Flow cell biofilm assay with confocal microscopy; format: cell-based, Pseudomonas aeruginosa
# Procedure, shortened: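 P. aeruginosa PA14 biofilms grown at 37°C in BM2 glucose minimal medium in flow chambers (1 × 4 × 40 mm channels). […] For eradication, test compound was first added after 2 days of growth. Cells were stained with LIVE/DEAD BacLight and imaged by confocal microscopy.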
# P. aeruginosa PAO1 = test: C. elegans survival assay, infected; format: in vivo, Caenorhabditis elegans; details: peptide 20 μg/ml, 25°C, average ± SD, n ≥ 12
# G. mellonella = G. mellonella survival assay, uninfected; details: in vivo
# P. aeruginosa = details: free swimming (planktonic) cells; ref Overhage et al, 2008; cited from earlier work
# P. aeruginosa biofilm = details: relative to MIC; ref Overhage et al, 2008; cited from earlier work
compound,measurement,setting,value
CC[C@@H](C)[C@@H](NC(=O)[C@@H](C)NC(=O)[C@@H](CCCNC(=N)N)NC(=O)[C@@H](Cc1c[nH]c2ccccc12)NC(=O)[C@@H](CCC(N)=O)NC(=O)[C@H](N)C(C)C)C(=O)N[C@H](CCCNC(=N)N)C(=O)N[C@@H](C(=O)N[C@H](CCCNC(=N)N)C(=O)N[C@@H](C(=O)N[C@@H](C(=O)N[C@H](CCCNC(=N)N)C(N)=O)[C@H](C)CC)C(C)C)C(C)C [DJK5] (H-[dV][dQ][dW][dR][dA][dI][dR][dV][dR][dV][dI][dR]-NH2; N-terminus and C-terminus assumed),"eradication of 2-day-old biofilms, combination with ceftazidime",E. coli mature biofilms,not synergistic
same,"eradication of 2-day-old biofilms, combination with tobramycin",[1],eradication
same,"eradication of 2-day-old biofilms, combination with ciprofloxacin",[2],eradication
same,"eradication of 2-day-old biofilms, combination with ceftazidime",[3],eradication
same,"biofilm inhibition in flow cells, combination with ciprofloxacin","[4]; 0.1 μg/ml of DJK-5 with 0.04 μg/ml of ciprofloxacin, added at day 0, 3 days",complete biofilm inhibition
same,"eradication of 2-day-old biofilms, combination with ciprofloxacin","[4]; top FIC combination, added at day 2, P. aeruginosa PA14",much more limited dispersal but triggered cell death in remaining cells
same,C. elegans survival (%) 24h P. aeruginosa PAO1,P. aeruginosa PAO1; 24 h post infection,99 ± 2 %
same,C. elegans survival (%) 48h post infection P. aeruginosa PAO1,P. aeruginosa PAO1; 48 h post infection,96 ± 4 %
same,G. mellonella survival (%) 24h No infection,G. mellonella,100 ± 0%
same,G. mellonella survival (%) 48h No infection,G. mellonella,100 ± 0%
"LL-37: the human peptide LL-37, cationic host defense peptide",MIC,P. aeruginosa,> 64 µg/mL
same,concentration active against P. aeruginosa biofilms,P. aeruginosa biofilm,one sixteenth the MIC

# Reference: paper PMC4362967 (Chemistry & biology, 2015)
